Measured values reported in the M2OR odorant receptor database.
Numbering of substitutions follows the chain as printed.

Experiments:
Conditions in all cases: stereoisomer not certain
O5AP2 A105T = tested on: T1, O5AP2 A105T
T1 sequence (whole entry): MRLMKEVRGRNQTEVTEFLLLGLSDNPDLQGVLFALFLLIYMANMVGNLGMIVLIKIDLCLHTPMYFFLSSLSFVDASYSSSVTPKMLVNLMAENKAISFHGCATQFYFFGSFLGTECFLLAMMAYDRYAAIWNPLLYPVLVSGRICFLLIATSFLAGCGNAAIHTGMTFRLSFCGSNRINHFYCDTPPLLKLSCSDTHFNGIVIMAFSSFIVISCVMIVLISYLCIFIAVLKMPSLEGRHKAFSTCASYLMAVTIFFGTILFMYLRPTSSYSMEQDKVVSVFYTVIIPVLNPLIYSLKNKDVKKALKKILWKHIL
Outline: (§1)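 Values were gathered from published papers (main text and supplementary material), with extra details requested from the original authors when needed, and checked for typos and inconsistencies. Each receptor–molecule pair is called responsive (active) if the original authors judged the measured signal statistically different from baseline, and non-responsive (inactive) otherwise. Assay methods varied by source, often transient mammalian cell-line luciferase assays. Recorded details include cell line, G-protein, co-transfected protein and tags.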

O5AU1 = tested on: T2, O5AU1
T2 sequence (whole entry): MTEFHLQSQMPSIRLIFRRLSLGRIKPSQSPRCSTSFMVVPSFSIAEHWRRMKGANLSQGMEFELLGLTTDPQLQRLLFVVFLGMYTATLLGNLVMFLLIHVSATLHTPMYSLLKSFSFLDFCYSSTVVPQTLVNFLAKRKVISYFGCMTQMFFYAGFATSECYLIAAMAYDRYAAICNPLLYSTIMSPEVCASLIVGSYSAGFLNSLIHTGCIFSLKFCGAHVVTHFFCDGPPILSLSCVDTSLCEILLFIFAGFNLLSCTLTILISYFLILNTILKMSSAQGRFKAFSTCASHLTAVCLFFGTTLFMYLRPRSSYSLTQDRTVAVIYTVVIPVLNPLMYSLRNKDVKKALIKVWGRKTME
Outline: as §1

O5H14 = tested on: T3, O5H14
T3 sequence (whole entry): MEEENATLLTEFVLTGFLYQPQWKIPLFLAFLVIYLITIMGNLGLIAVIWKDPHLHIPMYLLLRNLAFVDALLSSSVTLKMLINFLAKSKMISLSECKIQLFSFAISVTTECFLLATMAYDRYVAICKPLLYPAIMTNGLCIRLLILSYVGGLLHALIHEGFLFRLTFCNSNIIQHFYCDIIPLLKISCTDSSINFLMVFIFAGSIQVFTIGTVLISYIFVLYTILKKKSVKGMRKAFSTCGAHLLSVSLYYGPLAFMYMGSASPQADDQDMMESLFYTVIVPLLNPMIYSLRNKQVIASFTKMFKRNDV
Outline: as §1

O5H15 V108I S148T T167S = tested on: T4, O5H15 V108I S148T T167S
T4 sequence (whole entry): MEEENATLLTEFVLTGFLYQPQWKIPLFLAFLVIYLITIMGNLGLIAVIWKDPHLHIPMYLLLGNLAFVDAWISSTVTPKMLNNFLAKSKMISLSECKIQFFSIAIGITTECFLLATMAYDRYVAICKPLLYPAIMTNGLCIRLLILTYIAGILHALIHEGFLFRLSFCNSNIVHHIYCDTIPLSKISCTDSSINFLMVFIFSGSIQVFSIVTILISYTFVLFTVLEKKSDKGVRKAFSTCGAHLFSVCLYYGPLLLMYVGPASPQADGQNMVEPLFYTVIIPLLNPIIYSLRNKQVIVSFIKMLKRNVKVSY
Outline: as §1

O6C65 T222A = tested on: T5, O6C65 T222A
T5 sequence (whole entry): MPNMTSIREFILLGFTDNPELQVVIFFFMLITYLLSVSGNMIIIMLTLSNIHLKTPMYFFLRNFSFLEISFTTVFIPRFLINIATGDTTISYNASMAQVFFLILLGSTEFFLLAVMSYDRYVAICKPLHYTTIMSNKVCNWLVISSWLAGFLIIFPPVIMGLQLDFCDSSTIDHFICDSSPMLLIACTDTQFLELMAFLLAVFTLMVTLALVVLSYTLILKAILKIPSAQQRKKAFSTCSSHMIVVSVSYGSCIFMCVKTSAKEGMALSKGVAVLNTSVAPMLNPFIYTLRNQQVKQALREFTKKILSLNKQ
Outline: as §1

O6C70 L181P = tested on: T6, O6C70 L181P
T6 sequence (whole entry): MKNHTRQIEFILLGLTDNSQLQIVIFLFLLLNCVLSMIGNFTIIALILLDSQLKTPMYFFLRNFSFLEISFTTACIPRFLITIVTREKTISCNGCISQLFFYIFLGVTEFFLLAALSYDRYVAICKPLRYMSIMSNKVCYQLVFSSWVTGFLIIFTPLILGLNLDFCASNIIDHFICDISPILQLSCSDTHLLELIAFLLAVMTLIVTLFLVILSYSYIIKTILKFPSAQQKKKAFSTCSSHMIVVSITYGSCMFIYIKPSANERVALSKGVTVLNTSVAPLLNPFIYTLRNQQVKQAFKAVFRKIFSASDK
Outline: as §1

O7E24 S193F P242S = tested on: T7, O7E24 S193F P242S
T7 sequence (whole entry): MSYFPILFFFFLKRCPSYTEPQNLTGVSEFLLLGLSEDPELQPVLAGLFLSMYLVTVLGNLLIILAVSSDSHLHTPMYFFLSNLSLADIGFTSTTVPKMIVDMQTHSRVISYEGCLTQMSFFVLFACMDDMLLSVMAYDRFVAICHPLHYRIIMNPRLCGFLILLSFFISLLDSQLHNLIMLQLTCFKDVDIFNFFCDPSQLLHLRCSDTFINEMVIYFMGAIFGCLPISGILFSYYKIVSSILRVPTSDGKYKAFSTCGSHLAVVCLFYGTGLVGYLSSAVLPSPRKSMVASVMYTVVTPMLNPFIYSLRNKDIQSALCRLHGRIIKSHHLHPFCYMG
Outline: as §1

O7E24 = tested on: T8, O7E24
T8 sequence (whole entry): T7 sequence (whole entry) with F193S
Outline: as §1

OR10A2 (Homo sapiens) = biological target: T9, OR10A2 (Homo sapiens) (UniProt Q9H208)
T9 sequence (whole entry): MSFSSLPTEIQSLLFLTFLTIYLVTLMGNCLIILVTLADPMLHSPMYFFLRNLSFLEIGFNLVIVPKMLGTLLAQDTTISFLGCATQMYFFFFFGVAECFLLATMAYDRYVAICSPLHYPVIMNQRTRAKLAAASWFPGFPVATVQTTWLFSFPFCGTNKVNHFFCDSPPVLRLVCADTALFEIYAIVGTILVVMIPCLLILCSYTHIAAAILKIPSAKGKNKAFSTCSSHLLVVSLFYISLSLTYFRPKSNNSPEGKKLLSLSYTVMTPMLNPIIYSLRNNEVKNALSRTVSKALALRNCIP
Outline: as §1

OR10A3 (Homo sapiens) = biological target: T10, OR10A3 (Homo sapiens) (UniProt P58181)
T10 sequence (whole entry): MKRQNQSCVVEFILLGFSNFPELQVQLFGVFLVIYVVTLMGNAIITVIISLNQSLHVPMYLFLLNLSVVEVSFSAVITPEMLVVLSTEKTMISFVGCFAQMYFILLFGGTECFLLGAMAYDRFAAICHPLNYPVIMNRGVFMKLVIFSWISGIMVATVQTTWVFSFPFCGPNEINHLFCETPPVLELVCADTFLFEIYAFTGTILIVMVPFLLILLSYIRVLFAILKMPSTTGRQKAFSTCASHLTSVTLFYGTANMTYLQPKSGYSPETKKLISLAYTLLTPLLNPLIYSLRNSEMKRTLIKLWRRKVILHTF
Outline: as §1

OR10A4 (Homo sapiens) = biological target: T11, OR10A4 (Homo sapiens) (UniProt Q9H209)
T11 sequence (whole entry): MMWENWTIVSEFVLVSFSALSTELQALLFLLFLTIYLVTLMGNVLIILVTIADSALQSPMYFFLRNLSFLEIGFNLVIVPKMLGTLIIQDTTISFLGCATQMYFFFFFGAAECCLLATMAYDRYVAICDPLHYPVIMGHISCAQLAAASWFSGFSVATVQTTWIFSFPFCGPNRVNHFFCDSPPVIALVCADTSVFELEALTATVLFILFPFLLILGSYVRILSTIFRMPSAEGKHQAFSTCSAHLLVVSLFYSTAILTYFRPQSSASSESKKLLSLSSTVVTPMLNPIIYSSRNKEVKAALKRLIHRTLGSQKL
Outline: as §1

OR10A5 (Homo sapiens) = biological target: T12, OR10A5 (Homo sapiens) (UniProt Q9H207)
T12 sequence (whole entry): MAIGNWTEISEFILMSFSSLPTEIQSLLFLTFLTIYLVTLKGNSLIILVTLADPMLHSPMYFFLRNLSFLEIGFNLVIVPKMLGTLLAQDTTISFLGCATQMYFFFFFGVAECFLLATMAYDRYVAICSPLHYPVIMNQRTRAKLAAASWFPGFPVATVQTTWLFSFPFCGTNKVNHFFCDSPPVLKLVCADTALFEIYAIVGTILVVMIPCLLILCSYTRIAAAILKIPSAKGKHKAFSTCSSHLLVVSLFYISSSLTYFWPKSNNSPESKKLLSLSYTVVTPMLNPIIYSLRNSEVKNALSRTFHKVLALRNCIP
Outline: as §1

OR10A6 (Homo sapiens) = biological target: T13, OR10A6 (Homo sapiens) (UniProt Q8NH74)
T13 sequence (whole entry): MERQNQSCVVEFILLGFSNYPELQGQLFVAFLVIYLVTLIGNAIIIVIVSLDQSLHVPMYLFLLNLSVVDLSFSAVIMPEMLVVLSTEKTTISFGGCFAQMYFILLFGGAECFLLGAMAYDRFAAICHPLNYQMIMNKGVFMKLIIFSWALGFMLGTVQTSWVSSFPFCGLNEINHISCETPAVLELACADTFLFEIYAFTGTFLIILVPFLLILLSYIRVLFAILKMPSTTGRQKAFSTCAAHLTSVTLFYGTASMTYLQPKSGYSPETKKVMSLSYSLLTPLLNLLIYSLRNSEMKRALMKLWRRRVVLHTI
Outline: as §1

OR10A7 (Homo sapiens) = biological target: T14, OR10A7 (Homo sapiens) (UniProt Q8NGE5)
T14 sequence (whole entry): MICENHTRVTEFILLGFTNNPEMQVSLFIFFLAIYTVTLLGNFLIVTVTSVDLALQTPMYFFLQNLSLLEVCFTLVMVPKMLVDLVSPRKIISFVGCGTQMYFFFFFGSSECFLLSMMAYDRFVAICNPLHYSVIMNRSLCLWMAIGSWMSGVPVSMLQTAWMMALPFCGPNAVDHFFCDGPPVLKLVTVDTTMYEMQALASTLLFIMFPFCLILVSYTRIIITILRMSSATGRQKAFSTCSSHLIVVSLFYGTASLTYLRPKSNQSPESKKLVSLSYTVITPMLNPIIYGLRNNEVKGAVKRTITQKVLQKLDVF
Outline: as §1

OR10AD1 (Homo sapiens) = biological target: T15, OR10AD1 (Homo sapiens) (UniProt Q8NGE0)
T15 sequence (whole entry): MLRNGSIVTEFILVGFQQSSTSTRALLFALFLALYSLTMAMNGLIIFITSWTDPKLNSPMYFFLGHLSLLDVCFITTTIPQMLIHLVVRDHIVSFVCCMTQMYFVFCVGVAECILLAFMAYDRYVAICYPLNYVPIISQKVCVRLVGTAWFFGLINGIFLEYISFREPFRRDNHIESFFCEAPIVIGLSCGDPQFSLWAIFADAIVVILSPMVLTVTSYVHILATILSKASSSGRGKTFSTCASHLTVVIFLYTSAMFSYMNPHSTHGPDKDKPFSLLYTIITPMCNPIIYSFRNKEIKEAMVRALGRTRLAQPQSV
Outline: as §1

OR10AG1 (Homo sapiens) = biological target: T16, OR10AG1 (Homo sapiens) (UniProt Q8NH19)
T16 sequence (whole entry): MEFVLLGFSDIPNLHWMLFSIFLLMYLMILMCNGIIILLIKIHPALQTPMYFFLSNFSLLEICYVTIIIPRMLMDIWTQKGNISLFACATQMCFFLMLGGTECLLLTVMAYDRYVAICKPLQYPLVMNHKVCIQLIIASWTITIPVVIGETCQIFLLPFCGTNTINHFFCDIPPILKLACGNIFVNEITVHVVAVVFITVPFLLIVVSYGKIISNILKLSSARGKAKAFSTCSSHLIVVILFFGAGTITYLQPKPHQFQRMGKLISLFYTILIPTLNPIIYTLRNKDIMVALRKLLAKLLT
Outline: as §1

OR10C1 (Homo sapiens) = biological target: T17, OR10C1 (Homo sapiens) (UniProt Q96KK4)
T17 sequence (whole entry): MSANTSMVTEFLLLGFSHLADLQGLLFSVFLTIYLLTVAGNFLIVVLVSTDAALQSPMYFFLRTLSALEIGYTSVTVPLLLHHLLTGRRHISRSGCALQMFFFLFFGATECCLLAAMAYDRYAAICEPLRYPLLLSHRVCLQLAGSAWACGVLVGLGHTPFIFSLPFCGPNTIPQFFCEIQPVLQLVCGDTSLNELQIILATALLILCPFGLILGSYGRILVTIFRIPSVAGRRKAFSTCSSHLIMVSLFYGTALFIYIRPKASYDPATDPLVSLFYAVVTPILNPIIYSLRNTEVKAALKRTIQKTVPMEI
Outline: as §1

OR10D3 (Homo sapiens) = biological target: T18, OR10D3 (Homo sapiens) (UniProt Q8NH80)
T18 sequence (whole entry): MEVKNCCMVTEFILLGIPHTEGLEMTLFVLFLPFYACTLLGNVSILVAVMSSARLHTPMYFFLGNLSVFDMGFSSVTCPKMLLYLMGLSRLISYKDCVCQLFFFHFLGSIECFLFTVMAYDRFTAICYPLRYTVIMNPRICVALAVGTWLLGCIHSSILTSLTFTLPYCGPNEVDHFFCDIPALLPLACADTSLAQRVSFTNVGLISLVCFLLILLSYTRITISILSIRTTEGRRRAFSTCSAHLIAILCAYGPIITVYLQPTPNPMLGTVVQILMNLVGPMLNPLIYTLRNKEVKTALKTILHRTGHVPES
Outline: as §1

Measured: odorant receptor agonist call

CC1=C(O)C(=O)C(C)O1 (stereo not drawn)
inactive: all assays above
